Hits are enriched below; roughly 3.6% of the tested compounds scored in any of these assays.
NadD inh – inhibitors of S. aureus NadD, primary screen, biochemical, colorimetric, uHTS | Nicotinate-nucleotide adenylyltransferase NadD (Staphylococcus aureus N315) | purified NadD enzyme, colorimetric absorbance read-out | inhibition, % at 20 µM | hit rate 0.78% among 360,000 | AID 602399, 2012; in the data active = inhibition above about 26%
NR3A LBD binder – binders of NR3A ligand-binding domain, primary screen, biophysical, differential scanning fluorimetry, uHTS | Glutamate receptor ionotropic, NMDA 3A (GRIN3A) ligand-binding domain | NR3A LBD differential scanning fluorimetry, Tm shift; 0% = protein alone, 100% = glycine-bound protein | Tm shift relative to glycine control, % at 25 µM | hit rate 2.5% among 340,000;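 active = melting temperature shift of at least 10% of the positive control shift, at one fixed dose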
SENP1 inh – human SENP1 catalytic domain inhibitors, primary screen, biochemical, FRET, uHTS; recombinant SENP1 catalytic domain, CyPet-SUMO1-YPet FRET cleavage; inhibition, % at 10 µM; AID 624204, 2012; hit rate 0.21% among 360,000; Sentrin-specific protease 1 (Homo sapiens), Q9P0U3;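 active = inhibition at least 30% at 10 µM, raw YFP signal under a set limit, fluorescence ratio 0.5 to 1.5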;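 note: 0% = enzyme with DMSO and 100% = no enzyme wells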
Target sequence (Q9P0U3 419-644 limits assumed): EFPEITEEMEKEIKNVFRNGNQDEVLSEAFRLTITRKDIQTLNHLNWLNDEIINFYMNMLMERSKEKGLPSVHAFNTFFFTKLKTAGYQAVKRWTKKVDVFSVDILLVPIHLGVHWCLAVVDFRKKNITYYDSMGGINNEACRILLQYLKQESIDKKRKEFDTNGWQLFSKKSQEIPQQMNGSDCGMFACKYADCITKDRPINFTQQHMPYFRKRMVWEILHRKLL
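Test system: recombinant human SENP1 catalytic domain, His6-tagged / Medium: pH 8 Tris buffer with EDTA, NaCl, BME, BSA, NP40, catalase / Also added: SUMO1 FRET substrate flanked by Cypet and Ypet, 25 nM / Times: 50 min reaction at room temperature / Signal: FRET, CFP and YFP emission / Control set: no-enzyme low control and enzyme-plus-DMSO high control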
ATG4B inh – ATG4B protease inhibitors, primary screen, biochemical, fluorescence, uHTS; Cysteine protease ATG4B (Homo sapiens), Q9Y4P1; ATG4B cleavage of LC3-PLA2, NBD-HPC fluorescence, 1 h; inhibition, % at 8.33 µM; hit rate 0.51% among 340,000; AID 504462, 2011; in the data active = inhibition above about 40%
UCH37 inh – inhibitors of human UCH37 deubiquitinase, primary screen, biochemical, Ub-AMC cleavage, fluorescence; Ubiquitin carboxyl-terminal hydrolase isozyme L5 (Homo sapiens), Q9Y5K5; purified proteasome/UCH37; inhibition, % (concentration not given with the values); hit rate 0.33% among 330,000; AID 588478, 2011;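 active = mean inhibition over replicate wells above about 20%, limit read from the data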;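 note: 0% = compound-free wells with enzyme and 100% = wells lacking proteasome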
Target sequence (Q9Y5K5 whole entry, looked up): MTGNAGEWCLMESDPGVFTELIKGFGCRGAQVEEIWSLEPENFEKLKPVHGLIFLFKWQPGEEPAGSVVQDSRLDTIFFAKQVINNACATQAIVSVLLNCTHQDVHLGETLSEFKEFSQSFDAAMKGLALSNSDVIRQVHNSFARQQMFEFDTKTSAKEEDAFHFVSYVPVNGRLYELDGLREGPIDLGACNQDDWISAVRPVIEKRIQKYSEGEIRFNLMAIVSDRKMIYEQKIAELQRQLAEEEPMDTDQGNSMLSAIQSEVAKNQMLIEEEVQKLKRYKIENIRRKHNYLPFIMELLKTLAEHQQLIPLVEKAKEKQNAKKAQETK
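Material: Human UCH37 enzyme supplied as purified proteasome complex | Schedule: 30 min compound-proteasome preincubation then 25 min substrate reaction, room temperature | Detection: AMC fluorescence from Ub-AMC cleavage, excitation 355 nm, emission 460 nm | Benchmarks: Wells without proteasome as full block, compound-free enzyme plus substrate as uninhibited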
NadD conf – inhibitors of S. aureus NadD, confirmation, biochemical, colorimetric, single concentration. inhibition, % at 20 µM. hit rate 13% among 2,000. purified S. aureus NadD, colorimetric enzyme assay. shares compounds with NadD inh. AID 624309, 2012; in the data active = inhibition mostly above about 42%, no sharp cut-off; inactive = mostly below about 42%
* = called active by the depositor; i = inactive; nt = no result shown; ! = a repeat was not active.

SMILES	NadD inh	NR3A LBD binder	SENP1 inh	ATG4B inh	UCH37 inh	NadD conf
CCCC[C@@H]1Cc2[nH][nH]c(=O)c2[C@@H](c2ccc(Cl)cc2)O1	-4.0	nt	0.8	nt	nt	nt
O=C(CN(c1ccccc1Cl)S(=O)(=O)c1ccccc1)NN=Cc1ccccc1C(=O)O	nt	nt	nt	nt	0.4	nt
CCCCCCc1cc2cc(S(=O)(=O)c3ccc(Cl)cc3)c(=O)oc2cc1O	36.5*	106.1*	-50.2	-3.8	-299.4	2.3
CC1Cc2ccccc2N1C(=O)CSc1nc2cc3c(cc2cc1C#N)OCO3 (configuration not stated)	35.1*	0.7	13.7	-9.0	-35.8	3.2
Cc1cc(F)ccc1-c1cc(C(=O)Nc2ccccc2)[nH]n1	-5.8	nt	2.2	nt	nt	nt
Cc1cc(NC(=O)CSc2nc3c([nH]c4ccccc43)c(=O)n2-c2cccc(C(F)(F)F)c2)no1	44.5*	-1.7	-0.7	22.8	2.9	4.9
Cc1cccc(C(=O)N=c2c(C#N)cc3c(=O)n4cccc(C)c4nc3n2Cc2ccco2)c1	42.0*	-7.1	-27.1	-3.6	-200.0	30.5
C=C(C)C1CC=C(C)/C(=N\NC(=O)CNc2cccc3ccccc23)C1 (configuration not stated)	36.7*	-3.0	-23.4	-4.7	nt	1.1
COc1ccc(C(=O)NN=C(C)c2cccc(NC(=O)c3ccc(F)cc3)c2)c(OC)c1	nt	nt	nt	nt	3.0	nt
Clc1ccc(-c2ccc(/C=N/Nc3nncc(-c4ccccc4)n3)o2)cc1	37.9*	-2.3	-1.2	-8.2	nt	12.9
Cc1cc(C)n(-c2nc(N(c3ccccc3)c3ccccc3)nc(-n3nc(C)cc3C)n2)n1	42.4*	34.3*	0.9	-0.1	4.1	21.5
CCOC(=O)NN=Cc1ccc(OC(=O)c2ccc3c(c2)OCO3)cc1	nt	nt	nt	nt	5.2	nt
Cc1ccsc1C=NNC(=O)C(O)c1ccccc1 (configuration not stated)	nt	nt	nt	nt	4.5	nt
CCOc1cc(/C=N/NC(=O)c2ccc(-c3csc(Nc4ccc(C)cc4)n3)cc2)ccc1OCC(=O)O	53.2*	2.2	-11.7	-1.9	nt	27.3
CC(=O)c1sc(N/N=C/c2cccc([N+](=O)[O-])c2)nc1C	8.3	-3.7	-10.7	-3.0	nt	nt
CC(=NO)C(=O)NCCCNCCCN(C)C	nt	nt	nt	nt	0.5	nt
COc1ccccc1C(=O)NCC(=O)NCc1cc(=O)n(C)c(=O)n1C	61.8*	-1.6	1.8	-1.1	-2.5	-2.8
Cc1ccc(Nc2ncnc3ccccc23)cc1	-7.2	-0.7	1.5	2.5	1.0	nt
COc1cc(/C=c2\sc3n(c2=O)C(c2ccccc2)C(c2ccccc2)=NN=3)ccc1O (configuration not stated)	28.6*	8.1	-11.5	-13.7	nt	50.9*
Nc1ccc(-c2nc3ccc(N)cc3[nH]2)cc1	66.1*	9.1	-9.7	-17.4	i	22.8
Cc1cc(-c2csc(NC(=O)c3cc4ccccc4o3)n2)c(C)n1C	36.2*	-2.6	-9.4	7.0	1.2	8.5
Cc1ccc(Oc2nnc(-c3ccc(C)cc3)c3ccccc23)cc1	7.9	-4.3	2.5	5.5	1.3	nt
Cc1ccc(/C=C2\SC(=S)N(CCCC(=O)NNC(=O)c3ccccc3O)C2=O)cc1	26.9	-3.0	-0.9	2.0	nt	nt
C=C(C)Cn1c(SCC#N)nc2ccccc2c1=O	-3.7	-0.3	-0.5	4.8	5.1	nt
N=c1n(Cc2ccc(Cl)cc2)c2ccccc2n1CC(O)COc1ccccc1 (configuration not stated)	7.3	-2.3	2.0	-6.6	3.3	nt
SMILES	NadD inh	NR3A LBD binder	SENP1 inh	ATG4B inh	UCH37 inh	NadD conf
Cc1sc2nc(CN3CCCC3)nc(N3CCN(S(=O)(=O)c4cccc(F)c4)CC3)c2c1C	29.6*	-1.2	-92.8	16.3	-1.1	-10.6
O=[N+]([O-])c1ccc(C=NNc2nc(N3CCOCC3)nc(N3CCOCC3)n2)cc1	nt	nt	nt	nt	6.7	nt
Cc1ccc(-c2cccc(C3CC=CC4C3C(=O)N(Cc3ccccc3)C4c3ccc4ccccc4c3)c2)cc1 (configuration not stated)	33.6*	-0.3	3.0	6.3	3.4	4.2
CCOC(=O)CC(C)(C)C(C)=NNc1ccc([N+](=O)[O-])cc1[N+](=O)[O-]	nt	nt	nt	nt	5.9	nt
CCCCNC(=O)c1c(CSc2ccc(Cl)cc2)noc1C(=O)NCCC	-2.3	-7.0	2.3	1.6	2.0	nt
COc1ccc(-c2ccc3c(c2)S(=O)(=O)c2cccc(C(=O)N4CCN(c5c(Cl)cncc5Cl)CC4)c2C3=O)cc1OC	44.2*	-2.2	51.0*	0.9	0.0	17.4
COc1cccc(C=NNC(N)=S)c1OS(=O)(=O)c1ccccc1	nt	nt	nt	nt	3.5	nt
Cc1ccc([N+](=O)[O-])cc1S(=O)(=O)Nc1ccc(-c2ccc(N3CCCC3)nn2)cc1	37.7*	5.1	0.6	-4.8	4.4	37.4
O=C(N/N=C/c1ccc(F)cc1)c1cc(-c2ccco2)nc2ccccc12	44.5*	-4.3	3.2	14.9	nt	81.5*
CC1CCCC(C)N1c1nnc(NC(=O)c2cc(-c3ccc(Br)cc3)on2)s1 (configuration not stated)	41.1*	-13.7	-20.5	16.5	nt	20.3
O=c1[nH]c(C2CCN(S(=O)(=O)c3ccc4c(c3)OCCO4)CC2)nc2c1nnn2Cc1c(F)cccc1Cl	33.4*	-2.2	2.7	-6.4	5.2	30.1
O=C(Nc1nnc(S(=O)(=O)N2CCCCCC2)s1)c1ccc(Cl)cc1	31.1*	-2.7	-1.8	13.0	-1.5	9.5
O=[N+]([O-])c1ccc(/C=N/Nc2nc(N3CCCCCC3)nc(N3CCCCCC3)n2)o1	64.7*	-7.4	-22.7	22.4	nt	18.1
Cc1ccsc1C=NNC(=O)c1cc(C(C)(C)C)[nH]n1	nt	nt	nt	nt	11.3	nt
CCCSc1nsc(NC(=O)CC)n1	3.6	-1.3	-0.2	-3.7	0.6	nt
Cc1cc(C)n2nc(C(=O)NN=C/C=C/c3ccccc3)nc2n1	nt	nt	nt	nt	2.3	nt
CN(C)c1ccc(C=NNC(=O)c2ccc(Cn3cc(Cl)cn3)cc2)cc1	nt	nt	nt	nt	-28.7	nt

Screening data (PubChem)
